# Measurements from different studies.
# Each line is one published result; the experiments were not run side by side.
# Target: 5-hydroxytryptamine receptor 3A (HTR3A, Homo sapiens, UniProt P46098)
# Concentration: 10 µM
# One construct used (P46098 24-478): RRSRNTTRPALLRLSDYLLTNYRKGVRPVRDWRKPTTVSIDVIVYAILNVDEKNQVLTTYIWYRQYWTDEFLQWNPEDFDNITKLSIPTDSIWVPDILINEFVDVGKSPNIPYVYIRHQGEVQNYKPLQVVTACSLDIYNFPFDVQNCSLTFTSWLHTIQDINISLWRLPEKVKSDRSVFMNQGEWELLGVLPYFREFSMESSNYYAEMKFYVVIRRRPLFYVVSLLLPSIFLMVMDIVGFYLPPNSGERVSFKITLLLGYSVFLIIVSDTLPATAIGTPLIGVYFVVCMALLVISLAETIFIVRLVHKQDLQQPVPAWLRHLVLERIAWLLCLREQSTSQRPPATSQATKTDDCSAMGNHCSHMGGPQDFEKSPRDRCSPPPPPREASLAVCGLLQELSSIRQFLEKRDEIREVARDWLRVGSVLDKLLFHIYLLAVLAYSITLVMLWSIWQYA
Structure (SMILES),effect on,technique,quantity,result
c1ccc(C(NCCNC(c2ccccc2)c2ccccc2)c2ccccc2)cc1,cell-free assay,,inhibition,-16%
Cc1c(N2CCNCC2)nc2ccc(Br)cc2c1C(=O)NC[C@H](CCC(=O)O)c1ccccc1Cl,cell-free assay,,inhibition,86%
Clc1ccc2c(C3CCN(CCc4c[nH]c5ccccc45)CC3)c[nH]c2c1,ligand displacement,radioligand,inhibition,38%
COc1cc2c3c(c1OC)-c1cc4c(cc1CC3N(C)CC2)OCO4 (racemic),ligand displacement,radioligand,inhibition,44.6%
CCN(CC)CCCC[C@H](NC(=O)[C@H](CC(C)C)NC(=O)[C@H](C)NC(=O)[C@H](Cc1ccccc1)NC(=O)c1ccc(C(C)(C)C)cc1)C(=O)N[C@@H](CO)C(=O)OC,ligand displacement,radioligand,inhibition,-21%
COc1ccc(N=Nc2ccc3[nH]cc(CCN(C)C)c3c2)cc1,ligand displacement,radioligand,inhibition,< 50%
C[C@H](C(=O)N[C@H]1COc2ccccc2[C@@H]1S(C)(=O)=O)c1ccc(F)cc1,cell-free assay,,inhibition,6%
CC(C)N1CCC[C@H]1CNC(=O)c1cn(C2CCCC2)c(=O)c2c1c1ccccc1n2C,ligand displacement,radioligand,inhibition,-4%
Cn1cncc1[C@@](O)(COc1ccc(C#N)cc1-c1ccc(OC(F)(F)F)cc1)c1ccc(C#N)cc1,cell-free assay,,inhibition,-0.62%
Nc1ncc(-c2nc(N3CCOCC3)nc(N3CCOCC3)n2)c(C(F)F)n1,cell-free assay,,remaining signal,100%
CC(C)Cn1cnc2c(N)nc3ccccc3c21,ligand displacement,radioligand,inhibition,8%
